SMILES strings stand for the structures.

What all share (assay type): functional
Assay [1] deals with Rattus norvegicus. Briefly: Antihyperglycemic activity against streptozotocin-induced Sprague-Dawley albino rat diabetic model assessed as area under the 0 to 5 hrs blood glucose response curve (0-5 hrs AUC) at 25 mg/kg, po after 48 hrs by glucometer. Summed up: (§1)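 Male Sprague–Dawley rats, fasted overnight, received STZ 60 mg/kg ip in 0.1 M citrate pH 4.5. Rats with glucose 140–270 mg/dl at 48 h were used, n = 5 per group. Compound was given at 25 mg/kg orally in 1.0% gum acacia, with vehicle controls, and a sucrose load of 2.5 g/kg followed 30 min later. Glucose was read by glucometer at 1–6 h and 24 h. Percent activity came from AUC versus control, with Dunnett's test.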

Assay [2] relates to Rattus norvegicus. The assay can be described thus: Antihyperglycemic activity against streptozotocin-induced Sprague-Dawley albino rat diabetic model assessed as area under the 0 to 24 hrs blood glucose response curve (0-24 hrs AUC) at 25 mg/kg, po after 48 hrs by glucometer. Summed up:
as §1

The subject of assay [3] is L6. The assay can be described thus: Antihyperglycemic activity against rat L6 cells assessed as increase in glucose uptake by liquid scintillation counting. Details: concentration or dose not given beside the values. Summed up:
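L6 myoblasts were grown in DMEM with 10% FBS, then differentiated into myotubes for 7–8 days in 2% FBS. Myotubes were treated with compound at 10 or 50 µM for 18 h and washed in Krebs–Ringer HEPES. Uptake of 2-deoxy-[3H]-D-glucose (3 µCi, plus 20 µM unlabelled) was measured over 15 min. Non-specific uptake was taken with 10 µM cytochalasin B. Counts (cpm/well) were compared with controls.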

Assay [4] relates to Rattus norvegicus. The assay can be described thus: Antihyperglycemic activity against streptozotocin-induced Sprague-Dawley albino rat diabetic model assessed as reduction in blood glucose at 25 mg/kg, po after 24 hrs. Details: scale not given: the % may be the effect or the level left. Summed up: as §1

For `OC[C@H]1O[C@@H](c2c(O)cccc2O)[C@H](O)[C@@H](O)[C@@H]1O`, the Activity in assay [1] amounted to 12.7%; in assay [2], 22.3%.

As to `O=c1cc(-c2ccc(O)c(O)c2)oc2c([C@@H]3O[C@H](CO)[C@@H](O)[C@H](O)[C@H]3O)c(O)ccc12`, the Activity in assay [1] is on record as 14.3%; in assay [2] it was 16.1%.

`OC[C@H]1O[C@@H](c2c(O)ccc3cc(Cc4ccc(O)cc4)oc23)[C@H](O)[C@@H](O)[C@@H]1O`: the Activity in assay [1] worked out at 9.78%; in assay [2], 11.2%.

Regarding `O=C1c2ccc(O)c([C@@H]3O[C@H](CO)[C@@H](O)[C@H](O)[C@H]3O)c2OC1(O)Cc1ccc(O)cc1` (stereo not given in full), the results for the Activity in assay [1] and in assay [2] were 1.99% and 7.9%, respectively.

As for `O=C(CC(O)c1ccc(O)c(O)c1)c1ccc(O)c([C@@H]2O[C@H](CO)[C@@H](O)[C@H](O)[C@H]2O)c1O` (stereo not given in full), the results for the Activity in assay [1] and in assay [2] were 20% and 19.5%, respectively.

On to `O=C1Oc2c(ccc(O)c2[C@@H]2O[C@H](CO)[C@@H](O)[C@H](O)[C@H]2O)/C1=C\c1ccc(O)cc1`, for which the Activity in assay [1] came out at 17.2%; in assay [2] it was 29%; in assay [3], 16%.

As to `O=C1c2c(cc(O)c([C@@H]3O[C@H](CO)[C@@H](O)[C@H](O)[C@H]3O)c2O)OC(c2ccc(O)c(O)c2)C1O` (stereo not given in full), the Activity in assay [1] is given as 17.6%; in assay [2] it was 12.8%; in assay [3], 10.2%.

Take `O=C1CC(c2ccc(O)cc2)Oc2cc(O)c([C@@H]3O[C@H](CO)[C@@H](O)[C@H](O)[C@H]3O)c(O)c21` (stereo not given in full): the Activity was determined as 8.41% in assay [1], 15.1% in assay [2] and 12.2% in assay [3].

`O=C1c2c(cc(O)c([C@@H]3O[C@H](CO)[C@@H](O)[C@H](O)[C@H]3O)c2O)OC(c2ccc(O)cc2)C1O` (stereo not given in full): the Activity in assay [1], in assay [2] and in assay [4] was 23.8% in each case.

Take `COC(=O)c1c(O)c([C@@H]2O[C@H](CO)[C@@H](O)[C@H](O)[C@H]2O)c(O)c([C@@H]2O[C@H](CO)[C@@H](O)[C@H](O)[C@H]2O)c1O`: the Activity in assay [1] is on record as 11.5%; in assay [2] it was 7.78%; in assay [3], 10.8%.

For `CC(=O)c1c(O)cc(O)c([C@@H]2O[C@H](CO)[C@@H](O)[C@H](O)[C@H]2O)c1O`, the Activity in assay [1] is given as 18%; in assay [2] it was 20.9%; in assay [3], 15.3%.

`O=C(CCc1ccccc1)c1c(O)cc(O)c([C@@H]2O[C@H](CO)[C@@H](O)[C@H](O)[C@H]2O)c1O`: the Activity in assay [1] came to 22.3%; in assay [2] it was 26.5%; in assay [4], 26.5%; in assay [3], 11.6%.

For the compound `COc1cc(OC)c([C@@H]2O[C@H](CO)[C@@H](O)[C@H](O)[C@H]2O)c(OC)c1C(=O)/C=C/c1ccc(C(C)C)cc1`, the Activity in assay [1] was 34.9%; in assay [2], 33.6%; in assay [4], 33.6%.

Take `O=c1c(O)c(-c2ccc(O)cc2)oc2cc(O)c([C@@H]3O[C@H](CO)[C@@H](O)[C@H](O)[C@H]3O)c(O)c12`: the Activity in assay [1] was found to be 16.7%; in assay [2], 23.5%; in assay [3], 12.2%.

With `COC(=O)c1c(O)cc(O)c([C@@H]2O[C@H](CO)[C@@H](O)[C@H](O)[C@H]2O)c1O`, the results for the Activity in assay [1] and in assay [2] were 7.27% and 2.9%, respectively.

For `O=c1c(O)c(-c2ccc(O)c(O)c2)oc2cc(O)c([C@@H]3O[C@H](CO)[C@@H](O)[C@H](O)[C@H]3O)c(O)c12`, the Activity in assay [1] amounted to 15.6%; in assay [2] it was 8.56%.

Turning to `CN(C)C(=N)NC(=N)N` [METFORMIN], the figures for the Activity in assay [1], in assay [2] and in assay [3] were 27.2%, 24.1% and 19.4%, respectively.

Source of the values: ChEMBL document CHEMBL1641563, “Synthesis and antihyperglycemic activity of phenolic C-glycosides” (2011).
